Legend:
HuT78 = assay: Giant-cell formation between persistently HIV-1 infected HUT-78 cells and uninfected MOLT-4 cells; assay type: functional, cell-based
Summary of the method: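 MOLT-4 cells were co-cultured with an equal number of HUT-78 cells persistently infected with HIV-1 IIIB or HIV-2 ROD, with varying compound concentrations. Syncytia were counted by flow cytofluorography after 24 h. EC50 is the concentration giving 50% protection against giant-cell formation.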

[1] = In vitro anticoagulant activity determined by clotting test of activated partial thromboplastin time (APTT) on a pool of human plasma; assay type: functional
Summary of the method: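 Activated partial thromboplastin time clotting test on pooled human plasma, run on an automatic coagulometer. Activities were calculated according to the European Pharmacopoeia.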

MT4 [2] = assay: Effective concentration to achieve 50% protection of MT-4 cells against the cytopathic effect of HIV-1; assay type: functional, cell-based
MT4 [3] = assay: Effective concentration to achieve 50% protection of MT-4 cells against the cytopathic effect of HIV-2; assay type: functional, cell-based
MT4 [4] = assay: Selectivity index for CC50 (cytotoxic concentration based on the reduction of the viability of mock-infected MT-4 cells) to that of EC50 against HIV-1; assay type: functional
Summary of the method: (§1)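 MT-4 cells at 3 × 10^5 cells/mL were infected with HIV-1 IIIB or HIV-2 ROD at 100 CCID50/mL, or mock-infected, alongside serial compound dilutions. Viability was read by MTT after 5 days at 37 °C. CC50 comes from mock-infected cells and EC50 from protection against cytopathicity. Index = CC50/EC50.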

MT4 [5] = assay: Selectivity index for CC50 (cytotoxic concentration based on reduction of viability of mock-infected MT-4 cells) to that of EC50 against HIV-2; assay type: functional; summary of the method: as §1
[6] = Homo sapiens, HuT78, read-out: EC50
[7] = Homo sapiens, MT4, read-out: EC50

| SMILES | EC50 (HuT78; hut78) | APTT [1] | EC50 (MT4 [2]; mt4) | EC50 (MT4 [3]; mt4) | Selectivity index (MT4 [4]) | Selectivity index (MT4 [5]) | EC50 (HuT78; [6]) | EC50 (MT4 [2]; [7]) | EC50 (MT4 [3]; [7]) |
| --- | --- | --- | --- | --- | --- | --- | --- | --- | --- |
| CCCC(=O)OC/C(=C\C(=O)[O-])O[C@H]1O[C@H](COS(=O)(=O)[O-])[C@@H](O[C@@H]2O[C@@H](C(=O)[O-])[C@@H](O[C@H]3O[C@H](COS(=O)(=O)[O-])[C@@H](O[C@@H]4O[C@@H](C(=O)[O-])[C@@H](O[C@H]5O[C@H](CS(=O)(=O)[O-])[C@@H](O)[C@H](OC(=O)CCC)[C@H]5NS(=O)(=O)[O-])[C@H](OC(=O)CCC)[C@H]4OS(=O)(=O)[O-])[C@H](OC(=O)CCC)[C@H]3NS(=O)(=O)[O-])[C@H](OC(=O)CCC)[C@H]2OS(=O)(=O)[O-])[C@H](OC(=O)CCC)[C@H]1NS(=O)(=O)[O-].[Na+].[Na+].[Na+].[Na+].[Na+].[Na+].[Na+].[Na+].[Na+].[Na+].[Na+] (stereo in doubt; 4d) | 37.3 µg/mL | 2.9 IU mg-1 | 1.31 µg/mL | 0.04 µg/mL | >382 | >12500 |  |  |  |
| COC1C(NC(C)=O)C(OC2C(C(=O)[O-])OC(OC3C(NC(C)=O)C(OC4C(C(=O)[O-])OC(C)C(OC(C)=O)C4O)OC(COC(C)=O)C3OS(=O)(=O)[O-])C(OC(C)=O)C2OC(C)=O)OC(COC(C)=O)C1OS(=O)(=O)[O-].[Na+].[Na+].[Na+].[Na+] (stereo not drawn) |  | 1.7 IU mg-1 |  |  |  | 5.7 | > 50 µg/mL | > 500 µg/mL | 88 µg/mL |
| CCCC(=O)OCC1OC(OC2C(C(=O)[O-])OC(OC3C(NC(C)=O)C(OC4C(C(=O)[O-])OC(C)C(OC(=O)CCC)C4O)OC(COC(=O)CCC)C3OS(=O)(=O)[O-])C(OC(=O)CCC)C2OC(=O)CCC)C(NC(C)=O)C(OC)C1OS(=O)(=O)[O-].[Na+].[Na+].[Na+].[Na+] (stereo not drawn) |  | 3.7 IU mg-1 |  |  | 8 | 25 | > 100 µg/mL | 54.2 µg/mL | 18 µg/mL |
| CCCC(=O)OC/C(=C\C(=O)[O-])O[C@H]1O[C@H](COS(=O)(=O)[O-])[C@@H](O[C@@H]2O[C@@H](C(=O)[O-])[C@@H](O[C@H]3O[C@H](COS(=O)(=O)[O-])[C@@H](O[C@@H]4O[C@@H](C(=O)[O-])[C@@H](O[C@H]5O[C@H](CS(=O)(=O)[O-])[C@@H](O)[C@H](OC(=O)CCC)[C@H]5NS(=O)(=O)[O-])[C@H](OC(=O)CCC)[C@H]4OS(=O)(=O)[O-])[C@H](OC(=O)CCC)[C@H]3NS(=O)(=O)[O-])[C@H](OC(=O)CCC)[C@H]2OS(=O)(=O)[O-])[C@H](OC(=O)CCC)[C@H]1NS(=O)(=O)[O-].[Na+].[Na+].[Na+].[Na+].[Na+].[Na+].[Na+].[Na+].[Na+].[Na+].[Na+] (stereo in doubt; 4b) | 17.4 µg/mL | 1.5 IU mg-1 | 20.9 µg/mL |  | >24 | >50000 |  |  |  |
| CCCC(=O)OC/C(=C\C(=O)[O-])O[C@H]1O[C@H](COS(=O)(=O)[O-])[C@@H](O[C@@H]2O[C@@H](C(=O)[O-])[C@@H](O[C@H]3O[C@H](COS(=O)(=O)[O-])[C@@H](O[C@@H]4O[C@@H](C(=O)[O-])[C@@H](O[C@H]5O[C@H](CS(=O)(=O)[O-])[C@@H](O)[C@H](OC(=O)CCC)[C@H]5NS(=O)(=O)[O-])[C@H](OC(=O)CCC)[C@H]4OS(=O)(=O)[O-])[C@H](OC(=O)CCC)[C@H]3NS(=O)(=O)[O-])[C@H](OC(=O)CCC)[C@H]2OS(=O)(=O)[O-])[C@H](OC(=O)CCC)[C@H]1NS(=O)(=O)[O-].[Na+].[Na+].[Na+].[Na+].[Na+].[Na+].[Na+].[Na+].[Na+].[Na+].[Na+] (stereo in doubt; 3b) |  | 5 IU mg-1 | 0.32 µg/mL | 1.94 µg/mL | 1121 | 185 |  |  |  |
| CCCC(=O)OC/C(=C\C(=O)[O-])O[C@H]1O[C@H](COS(=O)(=O)[O-])[C@@H](O[C@@H]2O[C@@H](C(=O)[O-])[C@@H](O[C@H]3O[C@H](COS(=O)(=O)[O-])[C@@H](O[C@@H]4O[C@@H](C(=O)[O-])[C@@H](O[C@H]5O[C@H](CS(=O)(=O)[O-])[C@@H](O)[C@H](OC(=O)CCC)[C@H]5NS(=O)(=O)[O-])[C@H](OC(=O)CCC)[C@H]4OS(=O)(=O)[O-])[C@H](OC(=O)CCC)[C@H]3NS(=O)(=O)[O-])[C@H](OC(=O)CCC)[C@H]2OS(=O)(=O)[O-])[C@H](OC(=O)CCC)[C@H]1NS(=O)(=O)[O-].[Na+].[Na+].[Na+].[Na+].[Na+].[Na+].[Na+].[Na+].[Na+].[Na+].[Na+] (stereo in doubt; 4a) | > 100 µg/mL | 0.3 IU mg-1 | 115 µg/mL |  | >4 | > 7140 |  |  |  |
| CCCC(=O)OC/C(=C\C(=O)[O-])O[C@H]1O[C@H](COS(=O)(=O)[O-])[C@@H](O[C@@H]2O[C@@H](C(=O)[O-])[C@@H](O[C@H]3O[C@H](COS(=O)(=O)[O-])[C@@H](O[C@@H]4O[C@@H](C(=O)[O-])[C@@H](O[C@H]5O[C@H](CS(=O)(=O)[O-])[C@@H](O)[C@H](OC(=O)CCC)[C@H]5NS(=O)(=O)[O-])[C@H](OC(=O)CCC)[C@H]4OS(=O)(=O)[O-])[C@H](OC(=O)CCC)[C@H]3NS(=O)(=O)[O-])[C@H](OC(=O)CCC)[C@H]2OS(=O)(=O)[O-])[C@H](OC(=O)CCC)[C@H]1NS(=O)(=O)[O-].[Na+].[Na+].[Na+].[Na+].[Na+].[Na+].[Na+].[Na+].[Na+].[Na+].[Na+] (stereo in doubt; 3c) | 60.4 µg/mL | 7 IU mg-1 |  | 1.17 µg/mL | 1032 | 282 |  |  |  |
| CCCC(=O)OC/C(=C\C(=O)[O-])O[C@H]1O[C@H](COS(=O)(=O)[O-])[C@@H](O[C@@H]2O[C@@H](C(=O)[O-])[C@@H](O[C@H]3O[C@H](COS(=O)(=O)[O-])[C@@H](O[C@@H]4O[C@@H](C(=O)[O-])[C@@H](O[C@H]5O[C@H](CS(=O)(=O)[O-])[C@@H](O)[C@H](OC(=O)CCC)[C@H]5NS(=O)(=O)[O-])[C@H](OC(=O)CCC)[C@H]4OS(=O)(=O)[O-])[C@H](OC(=O)CCC)[C@H]3NS(=O)(=O)[O-])[C@H](OC(=O)CCC)[C@H]2OS(=O)(=O)[O-])[C@H](OC(=O)CCC)[C@H]1NS(=O)(=O)[O-].[Na+].[Na+].[Na+].[Na+].[Na+].[Na+].[Na+].[Na+].[Na+].[Na+].[Na+] (stereo in doubt; 4j) | 10.7 µg/mL | 19.8 IU mg-1 |  | 0.21 µg/mL |  | 2381 |  |  |  |
| COC1C(NC(C)=O)C(OC2C(C(=O)[O-])OC(OC3C(NC(C)=O)C(OC4C(C(=O)[O-])OC(C)C(OC(=O)CCC(=O)[O-])C4O)OC(COC(=O)CCC(=O)[O-])C3OS(=O)(=O)[O-])C(OC(=O)CCC(=O)[O-])C2OC(=O)CCC(=O)[O-])OC(COC(=O)CCC(=O)[O-])C1OS(=O)(=O)[O-].[Na+].[Na+].[Na+].[Na+].[Na+].[Na+].[Na+].[Na+].[Na+] (stereo not drawn) |  | 9 IU mg-1 |  |  | 1.7 | 2 |  | 150 µg/mL | 50.4 µg/mL |
| CC(=O)N[C@H]1[C@@H](O[C@H]2[C@H](O)[C@@H](OC(C)=O)[C@H](O[C@H]3[C@@H](OS(=O)(=O)[O-])[C@@H](NS(=O)(=O)[O-])[C@@H](O[C@H]4[C@H](O)[C@@H](OS(=O)(=O)[O-])[C@H](O[C@H]5[C@H](O)[C@@H](CO)O[C@@H]5COS(=O)(=O)[O-])O[C@H]4C(=O)[O-])O[C@@H]3COS(=O)(=O)[O-])O[C@@H]2C(=O)[O-])O[C@H](COS(=O)(=O)[O-])[C@@H](O[C@@H]2O[C@@H](C(=O)[O-])[C@@H](O)[C@H](O)[C@H]2OC(C)=O)[C@@H]1O.[Na+].[Na+].[Na+].[Na+].[Na+].[Na+].[Na+].[Na+].[Na+] |  | 11 IU mg-1 |  |  | >8 |  |  | 77 µg/mL |  |
| CCCC(=O)OC/C(=C\C(=O)[O-])O[C@H]1O[C@H](COS(=O)(=O)[O-])[C@@H](O[C@@H]2O[C@@H](C(=O)[O-])[C@@H](O[C@H]3O[C@H](COS(=O)(=O)[O-])[C@@H](O[C@@H]4O[C@@H](C(=O)[O-])[C@@H](O[C@H]5O[C@H](CS(=O)(=O)[O-])[C@@H](O)[C@H](OC(=O)CCC)[C@H]5NS(=O)(=O)[O-])[C@H](OC(=O)CCC)[C@H]4OS(=O)(=O)[O-])[C@H](OC(=O)CCC)[C@H]3NS(=O)(=O)[O-])[C@H](OC(=O)CCC)[C@H]2OS(=O)(=O)[O-])[C@H](OC(=O)CCC)[C@H]1NS(=O)(=O)[O-].[Na+].[Na+].[Na+].[Na+].[Na+].[Na+].[Na+].[Na+].[Na+].[Na+].[Na+] (stereo in doubt; 2d) | 2.6 µg/mL | 12 IU mg-1 | 0.35 µg/mL |  | >1430 |  |  |  |  |
| CCCCCCCC(=O)OC/C(=C\C(=O)[O-])OC1OC(COS(=O)(=O)[O-])C(OC2OC(C(=O)[O-])C(OC3OC(COS(=O)(=O)[O-])C(OC4OC(C(=O)[O-])C(OC5OC(CS(=O)(=O)[O-])C(O)C(OC(=O)CCCCCCC)C5NS(=O)(=O)[O-])C(OC(=O)CCCCCCC)C4OS(=O)(=O)[O-])C(OC(=O)CCCCCCC)C3NS(=O)(=O)[O-])C(OC(=O)CCCCCCC)C2OS(=O)(=O)[O-])C(OC(=O)CCCCCCC)C1NS(=O)(=O)[O-].[Na+].[Na+].[Na+].[Na+].[Na+].[Na+].[Na+].[Na+].[Na+].[Na+].[Na+] (stereo not drawn) |  |  |  |  | 6 | >1 | 20 µg/mL | 3.3 µg/mL | > 23.2 µg/mL |

From ChEMBL document CHEMBL1126896, “Preparation and anti-HIV activity of O-acylated heparin and dermatan sulfate derivatives with low anticoagulant effect” (J Med Chem, 1993)
